# Assay outcomes from PubChem BioAssay.
# DNMT1 inh = inhibitors of human DNMT1 | inhibition (reported as % activation of signal), % at 10 µM | AID 588458 | 360,000 compounds, 0.83% hits | P26358 | DNMT1 molecular beacon, Hinp1I cleavage, fluorescence; in the data active = inhibition above about 50%
# SUMO1-SIM PPI = SUMO1-SIM interaction modulation; inhibition, % at 20 µM; SUMO1 binding to a labelled peptide, TR-FRET, 1 h; 360,000 compounds, 0.33% hits; in the data active = inhibition above about 37%
# Target sequence (P63165 whole entry, looked up): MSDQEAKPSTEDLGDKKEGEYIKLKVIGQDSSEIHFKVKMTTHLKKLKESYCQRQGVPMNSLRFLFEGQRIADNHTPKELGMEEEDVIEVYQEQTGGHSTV
# STEP block = blocks human striatal-enriched tyrosine phosphatase; P54829; recombinant STEP, OMFP fluorogenic substrate, fluorescence; inhibition, % at 20 µM; 360,000 compounds, 0.25% hits; AID 588621;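 active = inhibition at 20 µM, scaled per plate between control wells, above about 37%, limit read from the data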;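 note: 0% = DMSO with enzyme and substrate and 100% = substrate only without enzyme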
#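 material = STEP tyrosine phosphatase | reagent = fluorogenic phosphatase substrate OMFP at 25 µM final | doses = single compound dose of 20 µM, 1% DMSO final | schedule = 20 min reaction, room temperature, in the dark | measured by = fluorescence, 480/540 nm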
# Scp-1 inhibitor = Scp-1 (human) phosphatase inhibition; Recombinant Scp1, phosphopeptide, malachite green phosphate absorbance; 340,000 compounds, 0.88% hits; Q9GZU7; inhibition, % at 20 µM;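 active = inhibition above about 50% at 20 µM, limit read from the data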;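 note: plate controls were DMSO wells with enzyme for no effect and wells lacking enzyme for full effect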
# Target sequence (Q9GZU7 76-261 limits assumed): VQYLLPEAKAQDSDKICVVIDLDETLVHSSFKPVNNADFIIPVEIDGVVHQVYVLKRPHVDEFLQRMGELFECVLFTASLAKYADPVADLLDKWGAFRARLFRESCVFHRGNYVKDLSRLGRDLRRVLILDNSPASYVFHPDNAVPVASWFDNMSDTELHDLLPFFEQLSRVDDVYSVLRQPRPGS
#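 System: truncated SCP-1 phosphatase (76-261aa); medium: Tris acetate buffer pH 5.5 with MgCl2 and Tween-20; incubation: 45 min room-temperature reaction, 5 min colour, 30 min stabiliser; compound: single 20 µM dose, 1% DMSO; reagent: Phosphorylated 17-residue peptide substrate; read-out: % inhibition at 20 µM; technique: colorimetric free-phosphate detection, absorbance 630 nm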
# LMPTP inh = blocks human LMPTP phosphatase. P24666. recombinant LMPTP-A, OMFP fluorogenic substrate, fluorescence intensity. inhibition, % at 20 µM. 360,000 compounds, 0.22% hits;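 active = compounds that cut the enzyme signal by at least half of the control window in the single-dose screen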;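 note: plate controls were DMSO wells with enzyme plus substrate for no effect and substrate without enzyme for full effect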
# Target sequence (P24666 whole entry, looked up): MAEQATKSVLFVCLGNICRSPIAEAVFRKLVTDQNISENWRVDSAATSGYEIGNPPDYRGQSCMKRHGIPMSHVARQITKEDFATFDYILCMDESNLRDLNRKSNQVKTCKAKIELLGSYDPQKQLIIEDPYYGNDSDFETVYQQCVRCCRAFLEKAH
#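 material = LMPTP-A | quantity = 0.625 nM enzyme | reagent = OMFP substrate, 400 µM final | buffer or medium = Bis-Tris pH 6.0, DTT, detergent | detection = endpoint fluorescence intensity from OMFP dephosphorylation | dosing = single 20 µM dose | read-out basis = % inhibition relative to no-enzyme and uninhibited control wells | control set = no-enzyme and uninhibited controls | timing = 50 min at room temperature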
# Numbers without * were called inactive; / = no result given. Shown are actives, neighbours in structure and some others; about 1.8% of the full set was active somewhere.
SMILES,DNMT1 inh,SUMO1-SIM PPI,STEP block,Scp-1 inhibitor,LMPTP inh
COc1ccc(NC(=O)C2Cc3c(-c4ccc(NC(C)=O)cc4)ccnc3O2)cc1OC (configuration not stated),2.7,-3.2,-3.2,/,-2.4
CC(C#N)(NC(=O)CN1CCN(S(=O)(=O)c2ccccc2Cl)CC1)C1CC1 (configuration not stated),1.5,-4.0,0.5,2.8,-0.9
CC1=NN(c2ccc(Cl)c(C(=O)O)c2)C(=O)/C1=C\c1ccc(-c2ccc(C(=O)O)cc2)o1,27.9,13.5,20.7,81.2*,1.2
C[C@H](CO)N1C[C@H](C)[C@@H](CN(C)Cc2ccc(Oc3ccccc3)cc2)Oc2c(NC(=O)c3ccncc3)cccc2C1=O,-13.2,15.9,1.2,37.5,0.5
CN1/C(=C/C=C(C#N)C#N)C=Cc2ccccc21,-1.5,57.4*,-0.2,-16.3,15.8
O=C(CSc1ccc(-c2ccncc2)nn1)c1ccc(Cl)cc1,8.1,50.7*,2.7,2.2,-0.5
Cc1c(C(=O)O)cccc1[N+](=O)[O-],-0.9,1.3,1.4,-9.2,-0.3
CCN1C(=O)c2ccccc2Sc2ccc(C(=O)O)cc21,0.2,4.6,-1.7,-12.8,-1.5
Cc1ccccc1OCc1nc2ccccc2c(=O)n1/N=C/c1cn[nH]c1-c1ccccc1,-4.6,0.4,-3.2,-4.4,1.9
O=C(O)C1Nc2c(O)cccc2C2C=CCC12 (configuration not stated),102.9*,26.1,16.5,70.9*,74.4*
CC(C)n1nnnc1C1c2ccccc2C(=O)N1CCCn1ccnc1 (configuration not stated),/,1.6,/,/,-3.0
Cc1ccc(C)c(NC(=O)c2ccc3c(=O)n4c(nc3c2)CCC4)c1,4.0,2.9,-0.1,-7.6,-0.6
COc1ccc(-c2nc(-c3ccccn3)ncc2S(C)(=O)=O)cc1,-1.1,-2.5,1.8,-6.9,-0.8
Cc1ccc(C)n1Cc1ccc(C(=O)O)cc1,106.3*,23.0,92.9*,114.5*,21.2
CCCNC(=O)C1(C)CCCN(C(=O)c2cccnc2Oc2ccccc2)C1 (configuration not stated),-0.6,-0.4,2.0,/,-0.8
Brc1ccc(C2=CC(c3cccs3)n3ncnc3N2)cc1 (configuration not stated),66.3*,-23.1,-46.2,3.4,2.8
CC(Nc1nc(N2CCNCC2)nc2ccccc12)c1ccccc1 (configuration not stated),-12.1,-0.1,7.0,5.4,85.0*
CCn1cc(C(=O)O)c(=O)c2cc(F)c(N3CCN(C(=S)NC(=O)c4cc(OC)cc(OC)c4)CC3)cc21,3.1,11.8,4.6,7.0,62.6*
CC1=NN(c2ccccc2)C(=O)/C1=C/c1ccc(-c2ccc(C)c(C(=O)O)c2)o1,/,/,/,5.3,/
N=c1c(C(=O)NCc2ccco2)cc2c(=O)n3ccccc3nc2n1Cc1ccc(Cl)cc1,23.3,3.6,4.7,16.3,51.8*
Oc1cccc(Nc2ccccc2)c1,-14.6,2.2,-3.7,-0.3,0.2
COCCCNC(=O)CC1C[C@H](C(=O)N2CCOCC2)[C@@]2(CCC3CCCC3)c3[nH]c4ccc(OC)cc4c3CCN2C1=O (some centres not stated),1.8,1.6,0.3,-1.9,-0.2
CCc1nn(CC(=O)NCCC2=CCCCC2)c(=O)c2cc3cc(F)ccc3n12,41.8,0.2,6.4,-1.1,1.5
N#Cc1c(NC(=O)CSc2nnc(-c3ccccc3)o2)sc2c1CCCC2,2.7,-0.3,-0.8,2.9,76.8*
COc1cc(/C=C2/C(=O)c3cccc([N+](=O)[O-])c3C2=O)c(Br)cc1O,13.6,17.1,4.5,68.5*,3.2
SMILES,DNMT1 inh,SUMO1-SIM PPI,STEP block,Scp-1 inhibitor,LMPTP inh
COCCCNc1nc2ccccc2nc1NS(=O)(=O)c1cc(Cl)ccc1Cl,-1.2,3.3,-1.4,-4.0,-0.3
CC1CCc2c(sc(NC(=O)CSc3nnc(-c4ccccc4)o3)c2C#N)C1 (configuration not stated),18.3,0.0,1.7,0.7,65.5*
CCn1cc(C(=O)N2CCCC(C(=O)c3ccc4ccccc4c3)C2)cn1 (configuration not stated),6.0,-19.6,-1.8,-0.7,2.6
CC1=N/C(=C/c2ccco2)C(=O)O1,93.4*,12.5,8.6,56.5*,-1.3
O=C(N/N=C/c1ccccc1)c1n[nH]c2c1CCCC2,-1.2,-4.5,0.5,6.7,0.7
Nc1c(C(=O)Nc2ccc(Br)cc2)sc2nc(N3CCOCC3)c3c(c12)CCCC3,50.1*,2.2,-3.6,/,-0.8
O=C(COC(=O)c1ccc(CO)cc1)Nc1ccc2ccccc2c1,-3.8,-1.0,1.3,-10.2,0.4
O=C(COc1ccccc1)Nc1sc2c(c1C(=O)NCc1cccnc1)CCCC2,29.7,-4.4,4.5,6.7,51.3*
CC1Cc2ccccc2N1C(=S)NC(=O)C1(C)CC1(Cl)Cl (configuration not stated),-1.0,3.9,2.5,50.1*,-1.3
NC(=O)c1c(NC(=O)Cn2nc(C(=O)O)c3ccccc3c2=O)sc2c1CCC2,-13.4,66.0*,0.3,17.1,4.0
CC(=O)N1CCc2cc(S(=O)(=O)CCC(=O)N(C)c3cc(C)ccc3C)ccc21,-2.4,1.2,1.4,-5.3,-0.5
O=C(NCCN1CCN(c2cccc(Cl)c2)CC1)c1ccc(CSc2nc3ccncc3[nH]2)cc1,-10.6,4.6,0.6,-0.8,83.4*
CCNc1ccc2noc3c2c1C(=O)c1ccccc1-3,62.9*,-12.0,-321.2,11.8,-14.6
c1ccc(CN2CC[C@@H](Nc3nccn4ccnc34)C2)cc1,-0.7,3.8,-1.9,/,-2.7
O=C/C=C/c1coc2ccc3ccccc3c2c1=O,/,/,/,102.7*,/
Cn1c(N)c(C(=O)COC(=O)CSc2ccc3ccccc3c2)c(=O)n(C)c1=O,0.0,-1.4,1.4,-8.7,0.4
COc1ccc(NC(=O)c2sc3nc(N4CCOCC4)c4c(c3c2N)CCCC4)c(OC)c1,6.7,1.5,-2.2,-11.2,0.2
CCN1CCC2(CC1)N=C(c1ccc(F)cc1)C(=S)N2C(=O)c1ccc(C(C)(C)C)cc1,4.3,16.5,55.6*,6.2,-1.2
COc1ccc(/C=N\NC(=O)c2cc3c(ccc4ccccc43)o2)cc1O,-5.6,67.9*,6.6,20.0,3.4
Cc1c(C(=O)OCCOC(C)C)[nH]c2c1C(=O)CC(c1ccco1)C2 (configuration not stated),32.2,14.9,1.1,48.7,58.6*
CC(C)C(c1nnnn1CCc1ccccc1)N1CCSCC1 (configuration not stated),1.6,-0.8,-2.9,-0.7,-0.1
COCc1cccc(-c2csc(C(C)(NC(C)=O)c3ccccc3)n2)c1 (configuration not stated),3.2,-2.1,-0.7,/,-1.3
CC(C)CC(=O)c1c[nH]c(C(=O)NCCCN2CCOCC2)c1,3.1,45.4*,1.4,-8.0,-1.3
Nc1c2ccccc2nc2ccccc12,75.8*,-30.6,0.3,-1.6,18.6
CCCCC(=O)Nc1ccc(N2CCN(C(=O)CC)CC2)cc1,6.8,-4.7,1.3,-10.7,-0.7
